Sampled rows, rich in hits. Any-hit rate of the full collection: about 1.4%.
FXIIa inh: human FXIIa protease inhibitors, primary screen, biochemical, 1536-well; Coagulation factor XII (Homo sapiens), P00748; purified FXIIa, Boc-QGR-AMC fluorogenic substrate, 2 h; 220,000 compounds, 0.3% hits; inhibition, % at 5 µM; in the data active means inhibition above about 40%;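 further: 0% = enzyme with no compound and 100% = blank without enzyme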
Thrombin inh: human alpha-thrombin inhibitors, primary screen, counter-screen for coagulation protease inhibitor project, biochemical, 1536-well, fluorogenic AMC substrate | AID 1046, 2008 | Boc-VPR-AMC fluorogenic substrate cleavage | 220,000 compounds, 0.26% hits | Prothrombin (Homo sapiens), P00734 | inhibition, % at 5 µM;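 active means inhibition at or above 40%; inactive means inhibition below 40%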;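 further: 0% = enzyme with no compound and 100% = wells without enzyme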
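System: Human alpha-thrombin protein | Medium: pH 7.5 Tris (50 mM) with NaCl 150 mM, Tween 20 0.05% | Times: Enzyme reaction carried out at room temperature | Detection: AMC fluorescence, 355/460 nm | Evaluation: Percent inhibition scaled between no-compound controls and no-enzyme blanks | Benchmarks: Enzyme without compound as high, wells lacking enzyme as low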
hK5 inh: human KLK5 protease inhibitors, primary screen, biochemical, 1536-well. inhibition, % at 5 µM. Kallikrein-5 (Homo sapiens), Q9Y337. AID 873, 2007. 210,000 compounds, 0.59% hits. recombinant hK5, fluorogenic AMC substrate cleavage;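 active means inhibition of 40% or more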;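 further: 0% = enzyme controls without compound and 100% = no-enzyme blanks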
Target sequence (Q9Y337 67-293 limits assumed): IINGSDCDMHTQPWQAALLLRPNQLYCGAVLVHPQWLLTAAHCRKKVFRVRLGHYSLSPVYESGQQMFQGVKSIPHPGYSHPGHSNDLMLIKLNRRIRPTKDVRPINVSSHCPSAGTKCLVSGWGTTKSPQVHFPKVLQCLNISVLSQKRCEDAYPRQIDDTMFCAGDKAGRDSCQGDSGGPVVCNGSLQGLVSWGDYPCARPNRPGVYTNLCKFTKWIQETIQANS
Calpain2 inh: inhibitors of pig calpain II, primary screen, biochemical, fluorogenic peptide substrate, 1536-well; purified calpain II, 30 min; inhibition, % at 16 µM; 220,000 compounds, 0.37% hits;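 active means inhibition above about 50%, limit read from the data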
FXIa inh 1536: human FXIa protease inhibitors, primary screen, biochemical, 1536-well; Coagulation factor XI (Homo sapiens), P03951; purified FXIa, Boc-Glu-Ala-Arg-AMC fluorogenic substrate; inhibition, % at 5 µM; 220,000 compounds, 0.14% hits; AID 798, 2007;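 active means inhibition of at least 40%; inactive means inhibition below 40%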;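 further: fluorescence of freed AMC excited at 355 nm; 0% = enzyme without compound and 100% = no enzyme blank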
Starred values were filed as active, the others as inactive.

`Cc1c(C#N)c(O)n(C)c(=O)c1N=Nc1ccc(S(N)(=O)=O)cc1` gave FXIIa inh 29, Thrombin inh 57*, hK5 inh 25, Calpain2 inh 8 and FXIa inh 1536 25.
For CCc1cccc(Oc2nn[nH]n2)c1 the results were FXIIa inh 16, Thrombin inh 20, hK5 inh 77*, Calpain2 inh 15 and FXIa inh 1536 9.
For CN(Cc1ccccc1)c1ncc(C=O)s1 the results were FXIIa inh 15, Thrombin inh 5, Calpain2 inh 6 and FXIa inh 1536 6.
For Cc1cccc(N2CCN(Cc3nc(CC4CC4)no3)CC2)n1 the results were FXIIa inh 0, Thrombin inh -9, hK5 inh -5, Calpain2 inh -14 and FXIa inh 1536 -5.
Screening CCCN1C=CC(=C/C=C(\C#N)C(=O)OCC)C=C1 returned FXIIa inh 0, Thrombin inh -18, hK5 inh 3, Calpain2 inh 18 and FXIa inh 1536 3.
`Cc1occc1C(=O)Nc1cccnc1` gave FXIIa inh 5, Thrombin inh 10, hK5 inh 78*, Calpain2 inh 11 and FXIa inh 1536 3.
CC1(C)CN(c2ccccc2)N(C(=O)c2ccc(C#N)cc2)C1=O was read as FXIIa inh 21, Thrombin inh 19, hK5 inh -13, Calpain2 inh 2 and FXIa inh 1536 2.
CCN(CC)S(=O)(=O)c1ccc(Cl)c(C(=O)Oc2cccc(-c3cnc4ccccc4n3)c2)c1 was read as FXIIa inh 13, Thrombin inh 8, hK5 inh 56*, Calpain2 inh 12 and FXIa inh 1536 3.
For CC(=O)c1cccc(NC(=O)c2c(F)c(F)c(F)c(F)c2F)c1 the results were FXIIa inh 14, Thrombin inh 0, hK5 inh -17, Calpain2 inh 51* and FXIa inh 1536 4.
`CC(C)(C)C1CCC(=NNC(=O)c2cc3c(s2)CCCC3)CC1` (stereo unspecified) gave FXIIa inh 13, Thrombin inh -2, hK5 inh 1, Calpain2 inh 10 and FXIa inh 1536 7.
`CC(C)c1ccc(N(CC(=O)N/N=C/c2ccc(OC3CSC3)cc2)S(=O)(=O)c2ccccc2)cc1` gave FXIIa inh -4, Thrombin inh 59*, hK5 inh 22, Calpain2 inh 23 and FXIa inh 1536 -11.
COCc1nnc(NC(=O)c2ccc(S(=O)(=O)N(C)c3ccccc3)cc2)o1 was read as FXIIa inh 12, Thrombin inh -1, hK5 inh -6, Calpain2 inh 20 and FXIa inh 1536 7.
Cn1nnnc1SCC(=O)Nc1cccc(S(=O)(=O)N2CCCC2)c1 was read as FXIIa inh 4, Thrombin inh -9, hK5 inh -4, Calpain2 inh -25 and FXIa inh 1536 -8.
CC1(C)CC(=O)C([N+](=O)[O-])=C(NCCCO)C1 was read as FXIIa inh 10, Thrombin inh -4, hK5 inh -5, Calpain2 inh 6 and FXIa inh 1536 3.
Screening CN1CCc2c(OCC(=O)N3CCCc4ccccc43)cccc2C1=O returned FXIIa inh 7, Thrombin inh -1, hK5 inh -6, Calpain2 inh -28 and FXIa inh 1536 -4.
`Cc1cc(C)c(NC(=O)Cn2cc3c(n2)CCCC3)c(C)c1` gave FXIIa inh 0, Thrombin inh -3, hK5 inh -7, Calpain2 inh 69* and FXIa inh 1536 -5.
For CC(C)N(Cc1ccccc1)C(=S)NC1CCCCC1 the results were FXIIa inh 102*, Thrombin inh 3, hK5 inh 21, Calpain2 inh 31 and FXIa inh 1536 42*.
Screening Cc1ccc(C(=O)N/C(=C/c2ccc(-c3cccc([N+](=O)[O-])c3)o2)C(=O)NC(C)C)cc1 returned FXIIa inh 5, Thrombin inh 0, hK5 inh 4, Calpain2 inh -51 and FXIa inh 1536 7.
For CC(C)N(C(=S)NC1CCCCC1)c1ccccc1 the results were FXIIa inh 9, Thrombin inh -3, hK5 inh 4, Calpain2 inh -17 and FXIa inh 1536 -1.

From PubChem
